Experimental data from ChEMBL document CHEMBL3774376, “Synthesis, and anticonvulsant activity of new amides derived from 3-methyl- or 3-ethyl-3-methyl-2,5-dioxo-pyrrolidin-1-yl-acetic acids” (Bioorg Med Chem, 2016).
Calls of active or inactive are those of the source. The calls are words filed in the database; no cut-off is given here.

Assays:
Mus musculus [1] = experiment: Anticonvulsant activity in CD1 albino mouse assessed as protection against subcutaneous pentylenetetrazole-induced seizures at 300 mg/kg, ip after 0.5 hrs; format: functional, organism-based
Summary of the method: (§1)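 Male CD-1 mice (16-26 g), compounds ip in 0.5% methylcellulose/water at 30, 100 or 300 mg/kg, 3-4 per group. At 0.5 or 4 h, pentylenetetrazole 85 mg/kg was injected sc. Protection was absence of clonic convulsions (at least 5 s) over a 30 min observation. Minimum active dose recorded.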

Mus musculus [2] = experiment: Anticonvulsant activity in CD1 albino mouse assessed as protection against maximal electroshock-induced seizures at 300 mg/kg, ip after 0.5 hrs; format: functional, organism-based
Mus musculus [3] = experiment: Neurotoxicity in CD1 albino mouse assessed as acute motor impairment at 300 mg/kg, ip after 4 hrs by rotarod test; format: toxicity, organism-based; settings: in vivo
Summary of the method: (§2)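 Male CD-1 mice given 30, 100 or 300 mg/kg ip in 0.5% methylcellulose, tested at 0.5 and 4 h. Motor impairment was scored as failure to keep balance for at least 1 min on a rod rotating at 10 rpm. Minimum dose causing impairment reported.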

Mus musculus [4] = experiment: Anticonvulsant activity in CD1 albino mouse assessed as protection against subcutaneous pentylenetetrazole-induced seizures at 300 mg/kg, ip after 4 hrs; format: functional, organism-based; summary of the method: as §1
Mus musculus [5] = experiment: Anticonvulsant activity in CD1 albino mouse assessed as protection against maximal electroshock-induced seizures at 300 mg/kg, ip after 4 hrs; format: functional, organism-based
Mus musculus [6] = experiment: Neurotoxicity in CD1 albino mouse assessed as acute motor impairment at 300 mg/kg, ip measured after 0.5 hrs by rotarod test; format: toxicity, organism-based; settings: in vivo; summary of the method: as §2
Mus musculus [7] = experiment: Anticonvulsant activity in ip dosed CD1 albino mouse assessed as time to peak effect; format: functional
Summary of the method: (§3)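 Quantitation in male CD-1 mice dosed ip at the previously estimated time of peak effect. Seizures were induced by MES or by sc pentylenetetrazole 85 mg/kg; rotarod at 10 rpm assessed motor impairment. Groups of six, at least three doses giving 10-90% effect.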

Mus musculus [8] = experiment: Anticonvulsant activity in CD1 albino mouse assessed as protection against subcutaneous pentylenetetrazole-induced seizures at 100 to 300 mg/kg, ip after 4 hrs; format: functional; settings: CD1, 4 h, read-out: MED; summary of the method: as §1
Mus musculus [9] = experiment: Anticonvulsant activity in CD1 albino mouse assessed as protection against subcutaneous pentylenetetrazole-induced seizures at 100 to 300 mg/kg, ip after 0.5 hrs; format: functional; settings: CD1, 0.5 h, read-out: MED; summary of the method: as §1
Mus musculus [10] = experiment: Anticonvulsant activity in ip dosed CD1 albino mouse assessed as time to peak effect by 6Hz psychomotor seizure test; format: functional
Summary of the method: (§4)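 6-Hz corneal stimulation at 32 mA (6 Hz, 3 s) in male CD-1 mice dosed ip. Groups of six received several doses until at least three points fell between 10 and 90% protection. […] PI = TD50/ED50 (rotarod).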

[11] = Neurotoxicity in ip dosed CD1 albino mouse assessed as acute motor impairment by rotarod test; format: toxicity, organism-based; settings: in vivo; summary of the method: as §3
Mus musculus [12] = experiment: Anticonvulsant activity in ip dosed CD1 albino mouse assessed as protection against 32 mA-current- for 3 secs induced seizure by 6Hz psychomotor seizure test; format: functional; summary of the method: as §4
Mus musculus [13] = experiment: Neurotoxicity in CD1 albino mouse assessed as acute motor impairment at 100 to 300 mg/kg, ip after 0.5 hrs by rotarod test; format: toxicity, organism-based; settings: in vivo; summary of the method: as §2
Mus musculus [14] = species: Mus musculus; experiment: Protection index, ratio of TD50 for CD1 albino mouse to ED50 for protection against 32 mA-current- for 3 secs induced seizure in CD1 albino mouse by 6Hz psychomotor seizure test; summary of the method: as §4
Mus musculus [15] = experiment: Anticonvulsant activity in CD1 albino mouse assessed as protection against maximal electroshock-induced seizures at 100 to 300 mg/kg, ip after 0.5 hrs; format: functional; settings: read-out: MED
Mus musculus [16] = experiment: Anticonvulsant activity in CD1 albino mouse assessed as protection against maximal electroshock-induced seizures at 100 to 300 mg/kg, ip after 4 hrs; format: functional; settings: read-out: MED

Row | SMILES | Activity (Mus musculus [1]) | Activity (Mus musculus [2]) | Activity (Mus musculus [3]) | Activity (Mus musculus [4]) | Activity (Mus musculus [5]) | Activity (Mus musculus [6]) | Time (Mus musculus [7]) | minimal effective dose (Mus musculus [8]) | minimal effective dose (Mus musculus [9]) | Time (Mus musculus [10]) | TD50 [11] | ED50 (Mus musculus [12]) | MTC (Mus musculus [13]) | Ratio TD50/ED50 (Mus musculus [14]) | minimal effective dose (Mus musculus [15]) | minimal effective dose (Mus musculus [16])
1 | CCC1(C)CC(=O)N(CC(=O)N2CCN(c3cccc(C)c3)CC2)C1=O (stereo not drawn) | inactive | inactive | Non-toxic | inactive | inactive | Non-toxic | – | – | – | – | – | – | – | – | – | –
2 | CCC1(C)CC(=O)NC1=O (stereo not drawn) [ETHOSUXIMIDE] | – | inactive | Non-toxic | – | inactive | Non-toxic | 0.25 h | 300 mg/kg | 100 mg/kg | – | – | – | – | – | – | –
3 | CCC1(C)CC(=O)N(CC(=O)N2CCN(c3ccc(Cl)c(Cl)c3)CC2)C1=O (stereo not drawn) | inactive | inactive | Non-toxic | inactive | inactive | Non-toxic | – | – | – | – | – | – | – | – | – | –
4 | CC[C@@H](C(N)=O)N1CCCC1=O | – | – | – | – | – | – | – | – | – | 1 h | > 500 mg/kg | – | – | – | – | –
5 | CCC1(C)CC(=O)N(CC(=O)N2CCN(c3cccc(Cl)c3)CC2)C1=O (stereo not drawn) | inactive | inactive | Non-toxic | inactive | inactive | Non-toxic | – | – | – | – | – | – | – | – | – | –
6 | CCC1(C)CC(=O)N(CC(=O)N2CCN(c3ccc(Cl)cc3)CC2)C1=O (stereo not drawn) | – | inactive | Non-toxic | inactive | inactive | – | – | – | 100 mg/kg | 0.5 h | 196 mg/kg | 128 mg/kg | 300 mg/kg | 1.53 | – | –
7 | CC1CC(=O)N(CC(=O)N2CCN(c3ccccc3)CC2)C1=O (stereo not drawn) | – | – | Non-toxic | – | inactive | – | – | 300 mg/kg | 300 mg/kg | – | – | – | 300 mg/kg | – | 300 mg/kg | –
8 | Cc1ccccc1N1CCN(C(=O)CN2C(=O)CC(C)C2=O)CC1 (stereo not drawn) | – | – | Non-toxic | inactive | inactive | – | – | – | 100 mg/kg | – | – | – | 300 mg/kg | – | 300 mg/kg | –
9 | Cc1cccc(N2CCN(C(=O)CN3C(=O)CC(C)C3=O)CC2)c1 (stereo not drawn) | – | – | Non-toxic | inactive | inactive | – | – | – | 100 mg/kg | – | – | – | 300 mg/kg | – | 300 mg/kg | –
10 | CCC1(C)CC(=O)N(CC(=O)N2CCN(c3ccccc3F)CC2)C1=O (stereo not drawn) | inactive | inactive | Non-toxic | inactive | inactive | Non-toxic | – | – | – | – | – | – | – | – | – | –
11 | CC1CC(=O)N(CC(=O)N2CCN(c3ccccc3F)CC2)C1=O (stereo not drawn) | inactive | – | Non-toxic | inactive | – | – | – | – | – | – | – | – | 300 mg/kg | – | 300 mg/kg | 300 mg/kg
12 | CCCC(CCC)C(=O)O [VALPROIC ACID] | – | – | Non-toxic | inactive | inactive | Non-toxic | 0.5 h | – | 300 mg/kg | 0.5 h | – | – | – | – | 300 mg/kg | –
13 | CCC1(C)CC(=O)N(CC(=O)N2CCN(c3ccccc3)CC2)C1=O (stereo not drawn) | inactive | inactive | Non-toxic | inactive | inactive | Non-toxic | – | – | – | – | – | – | – | – | – | –
14 | CCC1(C)CC(=O)N(CC(=O)N2CCN(c3cccc(Cl)c3Cl)CC2)C1=O (stereo not drawn) | inactive | inactive | Non-toxic | inactive | inactive | Non-toxic | – | – | – | – | – | – | – | – | – | –
15 | CCC1(C)CC(=O)N(CC(=O)N2CCN(c3ccccc3C)CC2)C1=O (stereo not drawn) | – | – | Non-toxic | inactive | inactive | – | – | – | 100 mg/kg | – | – | – | 300 mg/kg | – | 100 mg/kg | –
